{"source": "ChEMBL document CHEMBL3526077", "about": "“Prediction of human metabolism of FK3453 by aldehyde oxidase using chimeric mice transplanted with human or rat hepatocytes” (Drug Metab Dispos, 2012)", "key": {"Mus musculus [1]": {"test_system": "Mus musculus", "assay": "Drug metabolism in plasma of chimeric mouse transplanted with rat hepatocytes treated with FK3453 at 3 mg/kg, iv as single dose", "format": "ADME, organism-based, Hepatocyte", "design": "dose 3 mg/kg, route intravenous", "in_short": "(§1)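 Pooled plasma from h-PXB or r-PXB mice after a 3 mg/kg i.v. dose was mixed with an equal volume of acetonitrile and centrifuged. Metabolites were profiled by C18 UPLC with ammonium formate/acetonitrile gradient, UV 254 nm, and Orbitrap MS/MS. Scored as detected or not detected.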"}, "[2]": {"assay": "Retention time of the compound by UV/mass spectrometry", "format": "physicochemical", "in_short": "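Retention time on Acquity BEH C18 column (1.7 µm, 2.1×100 mm). Mobile phase 5 mM ammonium formate with 5% acetonitrile against acetonitrile, at 0.2 mL/min. Gradient: 100:0 to 2.5 min, linear to 65:35 by 25 min, 10:90 to 27 min. Detection by UV at 254 nm and MS.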"}, "Mus musculus [3]": {"test_system": "Mus musculus", "assay": "Drug metabolism in plasma of chimeric mouse transplanted with human hepatocytes treated with FK3453 at 3 mg/kg, iv as single dose", "format": "ADME, organism-based, Hepatocyte", "design": "dose 3 mg/kg, route intravenous", "in_short": "as §1"}}}
{"molecule": "CC(C)n1nc(-c2c(-c3ccccc3)nc(N)[nH]c2=O)ccc1=O", "values": [{"measurement": "Drug metabolism", "setting": "Mus musculus [1]", "result": "metabolite_detected"}, {"measurement": "Retention_time", "setting": "[2]", "result": 16.5, "unit": "min"}, {"measurement": "Drug metabolism", "setting": "Mus musculus [3]", "result": "metabolite_detected"}]}
